Results of several laboratories.
Target: Beta-2 adrenergic receptor (ADRB2, Homo sapiens, UniProt P07550)

| Compound | test | setting | quantity | value |
| --- | --- | --- | --- | --- |
| O=C(NC[C@H](O)CO)[C@@H]1C[C@H](c2ccccc2)CCN1 (mixture of isomers) | ligand displacement, radioligand | 10 µM | inhibition | -15.9% |
| Nc1ncc(-c2nc(N3CCOCC3)nc(N3CCOCC3)n2)c(C(F)F)n1 | cell-free assay, radioligand | 10 µM | remaining signal | 98% |
| CN(CCN1CCC(OC(=O)Nc2ccccc2-c2ccccc2)CC1)C(=O)c1ccc(CN2CCC(C(N)=O)CC2)cc1 | ligand displacement, radioligand | 1 µM | inhibition | -1% |
| CC(Cc1ccc2c(c1)OCO2)NCC(O)c1ccc(O)c(O)c1 (centres unmarked) | β-arrestin recruitment, agonist |  | Emax | 131% |
| CCN(CC)CCCC[C@H](NC(=O)[C@H](CC(C)C)NC(=O)[C@H](C)NC(=O)[C@H](Cc1ccccc1)NC(=O)c1ccc(C(C)(C)C)cc1)C(=O)N[C@@H](CO)C(=O)OC | ligand displacement, radioligand | 10 µM | remaining binding | 101% |
| c1ccc(C(NCCNC(c2ccccc2)c2ccccc2)c2ccccc2)cc1 | cell-free assay | 10 µM | inhibition | 1% |
| O=C(Nc1cccnn1)N1CCN([C@@H]2CCOc3cc(C(F)(F)F)ccc32)CC1 | cell-free assay | 20 µM | inhibition | 10% |
| Cc1c(N2CCNCC2)nc2ccc(Br)cc2c1C(=O)NC[C@H](CCC(=O)O)c1ccccc1Cl | ligand displacement | 10 µM | inhibition | 18.4% |
| CC(C)Cn1cnc2c(N)nc3ccccc3c21 | ligand displacement, radioligand | 10 µM | inhibition | 18% |
| Clc1ccc2c(C3CCN(CCc4c[nH]c5ccccc45)CC3)c[nH]c2c1 | ligand displacement, radioligand | 10 µM | inhibition | 91% |
| CC(C)N1CCC[C@H]1CNC(=O)c1cn(C2CCCC2)c(=O)c2c1c1ccccc1n2C | ligand displacement, radioligand | 10 µM | inhibition | -8% |
| COCc1c(-c2cc3cc(C)cc(OC)c3s2)c2c(N)ncnn2c1CN1CCNC(=O)C1 | ligand displacement, radioligand | 10 µM | inhibition | 14% |
| Cn1cncc1[C@@](O)(COc1ccc(C#N)cc1-c1ccc(OC(F)(F)F)cc1)c1ccc(C#N)cc1 | ligand displacement | 10 µM | inhibition | 23.1% |
| COc1ccc(S(=O)(=O)N2CCCCC2)cc1C | ligand displacement, radioligand | 10 µM | inhibition | < 30% |
